ChEMBL document CHEMBL3430321, “Simulation of multiple ion channel block provides improved early prediction of compounds' clinical torsadogenic risk” (Cardiovasc Res, 2011)

Tests used:
[1] = target: T1, Voltage-gated inwardly rectifying potassium channel KCNH2 (Homo sapiens, UniProt Q12809); experiment: (§1) Inhibition of hERG K channel; format: functional
Method in brief: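 IKr block assessed from concentration–response curves in HEK-293 cells stably transfected with hERG cDNA, giving IC50 values.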

[2] = (§2) Effective free therapeutic plasma concentration (EFTPC): the concentration of unbound compund in the blood plasma at therapeutic dose (mean of range); format: ADME, organism-based; details: human, in vivo
[3] = target: Sodium channel alpha subunit; experiment: Inhibition of Na channel (species unknown); format: functional
[4] = target: Voltage-gated L-type calcium channel (Homo sapiens, UniProt Q13936+Q13698+Q01668+O60840); experiment: Inhibition of voltage-gated L-type Ca channel (species unknown); format: functional
[5] = target: Voltage-dependent L-type calcium channel subunit alpha-1C (Cavia porcellus, UniProt O35505); experiment: Inhibition of calcium current (ICaL) measured using whole-cell patch clamp experiments in isolated guinea pig ventricular myocytes; format: functional, tissue-based, Heart, Ventricular myocyte
[6] = target: Sodium channel protein type 5 subunit alpha (Homo sapiens, UniProt Q14524); experiment: Inhibition of sodium current measured using whole-cell patch clamp experiments in HEK-293 cells stably transfected with hNaV1.5 cDNA; format: functional, cell-based, HEK293
[7] = target: T1, Voltage-gated inwardly rectifying potassium channel KCNH2; experiment: as §1
[8] = as §2; details: human, in vivo
[9] = target: T1, Voltage-gated inwardly rectifying potassium channel KCNH2; experiment: Inhibition of potassium current (Ikr) measured using whole-cell patch clamp experiments in HEK-293 cells stable transfected with hERG cDNA; format: functional, cell-based, HEK293
Method in brief: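 IKr concentration–response curves were recorded in HEK-293 cells stably expressing hERG cDNA.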

Chain of Sodium channel protein type 5 subunit alpha (Q14524 whole entry): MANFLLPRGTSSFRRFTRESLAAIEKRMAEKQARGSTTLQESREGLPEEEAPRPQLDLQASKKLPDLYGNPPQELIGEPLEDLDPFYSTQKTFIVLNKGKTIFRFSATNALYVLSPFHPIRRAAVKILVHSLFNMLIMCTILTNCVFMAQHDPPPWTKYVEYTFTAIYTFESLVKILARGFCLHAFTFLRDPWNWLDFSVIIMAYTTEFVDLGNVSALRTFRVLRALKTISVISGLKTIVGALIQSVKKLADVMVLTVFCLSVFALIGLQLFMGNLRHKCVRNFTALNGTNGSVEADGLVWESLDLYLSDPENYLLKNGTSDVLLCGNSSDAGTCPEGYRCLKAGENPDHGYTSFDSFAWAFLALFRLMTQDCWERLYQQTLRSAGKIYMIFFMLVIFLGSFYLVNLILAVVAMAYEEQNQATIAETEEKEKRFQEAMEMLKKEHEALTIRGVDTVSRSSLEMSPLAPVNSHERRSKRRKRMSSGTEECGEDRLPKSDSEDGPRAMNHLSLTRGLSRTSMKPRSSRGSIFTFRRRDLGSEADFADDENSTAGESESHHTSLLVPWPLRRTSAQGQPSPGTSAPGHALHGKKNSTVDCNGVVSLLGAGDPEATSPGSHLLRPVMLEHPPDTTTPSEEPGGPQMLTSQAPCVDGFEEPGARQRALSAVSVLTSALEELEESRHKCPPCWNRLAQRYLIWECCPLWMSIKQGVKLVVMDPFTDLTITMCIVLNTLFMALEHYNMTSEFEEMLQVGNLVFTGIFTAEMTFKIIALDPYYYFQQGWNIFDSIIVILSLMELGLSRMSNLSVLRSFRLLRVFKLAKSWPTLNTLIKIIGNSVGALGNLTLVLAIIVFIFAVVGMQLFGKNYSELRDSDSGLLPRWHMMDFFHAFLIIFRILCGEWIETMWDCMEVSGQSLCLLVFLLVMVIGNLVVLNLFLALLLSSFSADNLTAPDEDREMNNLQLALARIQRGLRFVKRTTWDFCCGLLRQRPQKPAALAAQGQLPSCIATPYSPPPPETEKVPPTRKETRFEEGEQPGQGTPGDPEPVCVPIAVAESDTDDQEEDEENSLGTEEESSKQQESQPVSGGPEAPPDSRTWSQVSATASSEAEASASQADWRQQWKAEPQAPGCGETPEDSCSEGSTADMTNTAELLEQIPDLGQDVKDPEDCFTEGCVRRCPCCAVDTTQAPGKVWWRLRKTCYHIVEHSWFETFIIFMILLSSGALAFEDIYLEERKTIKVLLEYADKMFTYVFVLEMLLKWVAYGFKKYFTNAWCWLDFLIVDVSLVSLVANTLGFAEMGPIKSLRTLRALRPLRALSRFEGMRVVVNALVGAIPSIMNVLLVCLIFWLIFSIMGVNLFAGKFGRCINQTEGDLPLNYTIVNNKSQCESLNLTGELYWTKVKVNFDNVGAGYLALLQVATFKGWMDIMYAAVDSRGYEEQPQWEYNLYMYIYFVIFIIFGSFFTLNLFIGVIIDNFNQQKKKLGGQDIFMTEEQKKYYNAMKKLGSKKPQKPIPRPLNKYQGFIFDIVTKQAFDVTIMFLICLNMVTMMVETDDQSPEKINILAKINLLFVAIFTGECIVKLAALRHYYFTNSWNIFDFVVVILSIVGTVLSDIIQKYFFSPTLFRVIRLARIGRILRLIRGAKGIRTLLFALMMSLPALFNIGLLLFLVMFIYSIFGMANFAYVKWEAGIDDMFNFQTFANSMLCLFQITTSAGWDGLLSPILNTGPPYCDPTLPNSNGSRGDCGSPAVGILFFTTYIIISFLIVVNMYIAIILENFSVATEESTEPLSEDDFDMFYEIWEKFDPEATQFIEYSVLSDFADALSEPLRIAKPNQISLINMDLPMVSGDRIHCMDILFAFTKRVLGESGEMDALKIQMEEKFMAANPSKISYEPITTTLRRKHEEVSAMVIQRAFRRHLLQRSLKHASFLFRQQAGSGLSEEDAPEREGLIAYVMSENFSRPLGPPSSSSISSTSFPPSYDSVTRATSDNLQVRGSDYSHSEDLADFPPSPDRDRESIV
Chain of Voltage-dependent L-type calcium channel subunit alpha-1C (O35505 whole entry): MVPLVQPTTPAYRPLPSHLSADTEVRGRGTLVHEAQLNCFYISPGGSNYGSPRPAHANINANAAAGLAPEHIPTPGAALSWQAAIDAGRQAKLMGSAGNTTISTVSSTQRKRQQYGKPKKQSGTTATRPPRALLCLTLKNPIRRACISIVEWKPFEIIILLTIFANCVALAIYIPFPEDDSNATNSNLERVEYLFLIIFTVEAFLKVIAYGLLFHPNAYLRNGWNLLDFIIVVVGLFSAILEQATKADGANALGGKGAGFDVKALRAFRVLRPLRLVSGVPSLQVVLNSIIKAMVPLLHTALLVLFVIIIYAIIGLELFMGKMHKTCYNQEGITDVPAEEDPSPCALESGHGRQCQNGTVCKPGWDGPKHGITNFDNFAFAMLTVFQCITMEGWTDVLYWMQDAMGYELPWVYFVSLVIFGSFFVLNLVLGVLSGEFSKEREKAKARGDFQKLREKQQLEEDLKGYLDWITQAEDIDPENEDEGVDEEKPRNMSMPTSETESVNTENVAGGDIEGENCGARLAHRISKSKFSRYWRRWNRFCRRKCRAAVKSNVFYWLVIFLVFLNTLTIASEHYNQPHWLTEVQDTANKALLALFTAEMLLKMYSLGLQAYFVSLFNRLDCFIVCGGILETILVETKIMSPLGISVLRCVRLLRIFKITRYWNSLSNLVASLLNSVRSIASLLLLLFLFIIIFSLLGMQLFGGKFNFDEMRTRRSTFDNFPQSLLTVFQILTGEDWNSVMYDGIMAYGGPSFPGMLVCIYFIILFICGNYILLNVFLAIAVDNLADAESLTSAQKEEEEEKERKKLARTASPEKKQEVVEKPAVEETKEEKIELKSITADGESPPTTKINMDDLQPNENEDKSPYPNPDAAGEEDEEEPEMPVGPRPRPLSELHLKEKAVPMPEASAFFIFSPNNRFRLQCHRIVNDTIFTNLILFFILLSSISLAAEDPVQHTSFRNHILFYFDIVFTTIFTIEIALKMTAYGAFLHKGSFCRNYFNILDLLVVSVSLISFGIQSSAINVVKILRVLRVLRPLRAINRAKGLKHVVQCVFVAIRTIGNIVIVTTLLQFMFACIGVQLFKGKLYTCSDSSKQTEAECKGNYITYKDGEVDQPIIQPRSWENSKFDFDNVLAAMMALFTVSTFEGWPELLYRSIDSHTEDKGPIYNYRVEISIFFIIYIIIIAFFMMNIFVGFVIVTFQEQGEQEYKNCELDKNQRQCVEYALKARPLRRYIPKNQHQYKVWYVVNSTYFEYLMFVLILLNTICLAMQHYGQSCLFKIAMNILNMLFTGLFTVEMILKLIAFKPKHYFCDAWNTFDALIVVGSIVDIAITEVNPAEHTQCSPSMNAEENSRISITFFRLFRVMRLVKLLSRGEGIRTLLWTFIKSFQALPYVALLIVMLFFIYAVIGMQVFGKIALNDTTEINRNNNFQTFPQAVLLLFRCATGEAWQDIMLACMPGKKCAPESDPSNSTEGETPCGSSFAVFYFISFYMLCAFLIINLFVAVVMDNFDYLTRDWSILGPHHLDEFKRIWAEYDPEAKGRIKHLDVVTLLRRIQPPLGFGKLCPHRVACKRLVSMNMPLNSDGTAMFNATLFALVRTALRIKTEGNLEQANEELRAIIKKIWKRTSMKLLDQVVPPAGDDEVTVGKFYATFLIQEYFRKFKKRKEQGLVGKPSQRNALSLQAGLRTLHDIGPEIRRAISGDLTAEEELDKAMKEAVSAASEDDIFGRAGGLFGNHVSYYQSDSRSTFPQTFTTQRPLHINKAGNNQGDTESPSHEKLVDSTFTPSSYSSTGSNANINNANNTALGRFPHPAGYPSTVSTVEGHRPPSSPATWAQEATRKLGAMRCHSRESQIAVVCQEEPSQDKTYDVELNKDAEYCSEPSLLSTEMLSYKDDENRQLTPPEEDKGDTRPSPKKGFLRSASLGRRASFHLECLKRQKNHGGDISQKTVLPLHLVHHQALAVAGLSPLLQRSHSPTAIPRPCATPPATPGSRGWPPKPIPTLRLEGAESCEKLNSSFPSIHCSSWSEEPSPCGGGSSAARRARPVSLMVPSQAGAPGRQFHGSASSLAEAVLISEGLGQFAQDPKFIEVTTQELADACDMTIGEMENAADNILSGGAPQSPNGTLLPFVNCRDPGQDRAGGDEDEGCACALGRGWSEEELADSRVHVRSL

Structure (SMILES)	EFTPC [2] [nM]	IC50 [3] [µM]	further results
C1CCC2(C1)C1CN(CC3CC3)CC2CN(CC2CC2)C1	80	20	IC50 [1]: 2.5 µM
CC[C@H]1[C@@H]2C[C@H]3[C@@H]4N(C)c5ccccc5[C@]45C[C@@H]([C@@H]2[C@H]5O)N3[C@@H]1O [AJMALINE]	900	[…]	IC50 [1]: 1.04 µM
CN(C)CCC=C1c2ccccc2CCc2ccccc21 [AMITRIPTYLINE]	–	20	IC50 [4]: 11.6 µM
CC(C)COCC(CN(Cc1ccccc1)c1ccccc1)N1CCCC1 (centres undefined) [BEPRIDIL]	21.5	–	IC50 [5]: 0.211 µM; IC50 [6]: 3.7 µM
CN(C)CCCN1c2ccccc2Sc2ccc(Cl)cc21 [CHLORPROMAZINE]	20.5	4.3	–
c1ccc(C2(c3ccccc3)CC2C2=NCCN2)cc1 (centres undefined) [CIFENLINE]	739	7.8	IC50 [4]: 30 µM
COc1cc(N)c(Cl)cc1C(=O)NC1CCN(CCCOc2ccc(F)cc2)CC1OC (centres undefined) [CISAPRIDE]	3.75	–	IC50 [6]: 14.7 µM
CNCCCN1c2ccccc2CCc2ccccc21 [DESIPRAMINE]	67.5	–	–
COc1ccc([C@@H]2Sc3ccccc3N(CCN(C)C)C(=O)[C@@H]2OC(C)=O)cc1 [DILTIAZEM]	87.5	9	–
CN(CCOc1ccc(NS(C)(=O)=O)cc1)CCc1ccc(NS(C)(=O)=O)cc1 [DOFETILIDE]	1.2	300	–
COCCCC/C(=N\OCCN)c1ccc(C(F)(F)F)cc1 [FLUVOXAMINE]	196	–	IC50 [5]: 4.9 µM
O=C(CCCN1CCC(O)(c2ccc(Cl)cc2)CC1)c1ccc(F)cc1 [HALOPERIDOL]	2.4	–	–
CN(C)CCCN1c2ccccc2CCc2ccccc21 [IMIPRAMINE]	70.5	3.6	IC50 [4]: 8.3 µM
Cc1cccc(C)c1OCC(C)N (centres undefined) [MEXILETINE]	–	–	IC50 [7]: > 10 µM
COCC(=O)O[C@]1(CCN(C)CCCc2nc3ccccc3[nH]2)CCc2cc(F)ccc2[C@@H]1C(C)C [MIBEFRADIL]	9	–	–
COC(=O)C1=C(C)NC(C)=C(C(=O)OC)C1c1ccccc1[N+](=O)[O-] [NIFEDIPINE]	–	–	EFTPC [8]: 5.4 nM
CCOC(=O)C1=C(C)NC(C)=C(C(=O)OC)C1c1cccc([N+](=O)[O-])c1 (centres undefined) [NITRENDIPINE]	1.56	36	–
O=C1NC(=O)C(c2ccccc2)(c2ccccc2)N1 [PHENYTOIN]	4250	–	IC50 [6]: 49 µM
O=c1[nH]c2ccccc2n1C1CCN(CCCC(c2ccc(F)cc2)c2ccc(F)cc2)CC1 [PIMOZIDE]	0.55	0.054	–
CC(Cc1ccccc1)NCCC(c1ccccc1)c1ccccc1 (centres undefined) [PRENYLAMINE]	13	–	IC50 [5]: 1.24 µM; IC50 [9]: 0.065 µM; IC50 [6]: 2.52 µM
CC(C)NCC(O)COc1cccc2ccccc12 (centres undefined) [PROPRANOLOL]	19	–	–
Cc1nc2n(c(=O)c1CCN1CCC(c3noc4cc(F)ccc34)CC1)CCCC2 [RISPERIDONE]	1.21	–	–
O=C1NCCN1CCN1CCC(c2cn(-c3ccc(F)cc3)c3ccc(Cl)cc23)CC1 [SERTINDOLE]	0.8	2.3	IC50 [4]: 8.9 µM
CC(C)(C)c1ccc(C(O)CCCN2CCC(C(O)(c3ccccc3)c3ccccc3)CC2)cc1 (centres undefined) [TERFENADINE]	4.55	–	–
CSc1ccc2c(c1)N(CCC1CCCCN1C)c1ccccc1S2 (centres undefined) [THIORIDAZINE]	593.5	–	–
